Where two headings read alike, the source gives them in different places.
Legend:
CAR xenograft = experiment: In vivo antitumor activity in CAR xenograft nude mouse model; set-up: species or system BALB/c nude mice
In short: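 Male 4-week-old BALB/c nude mice; CAR cells (cisplatin-resistant CAL27, cultured with 80 μM cisplatin), 1×10^7/mouse in medium:Matrigel 1:1, injected s.c. into flank. At ~50 mm3 (day 22), randomised into four groups; test compound oral 25, 50 or 100 mg/kg once daily ×30 in 1,2-propanediol; controls vehicle only. Caliper tumor size ([…]); tumors excised, weighed day 31.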

[1] = Toxicity monitoring and blood biochemical analysis in CAR xenograft nude mice; assay type: in vivo, BALB/c nude mice
[2] = Preliminary pharmacokinetic study of compound 12 in rats; details: single oral 100 mg/kg, PO-1 and PO-2 formulations, 0.5-24 h
CAR cell line = experiment: MTT antiproliferative assay against cisplatin-resistant oral squamous; assay type: cell-based, human
In short: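 Cells are a CAL27-derived line selected through 10 cycles of 10–80 μM cisplatin and maintained in DMEM/10% FBS with penicillin, streptomycin, 2 mM L-glutamine and 80 μM cisplatin. They were seeded at 2×10^4 cells/well and exposed to 0–100 μM test compound (0.5% DMSO vehicle) for 48 or 72 h. MTT (500 μg/ml) was added for 4 h at 37 °C, formazan was dissolved in DMSO, and A570 was read. Viability is expressed as % of control.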

[3] = read-out: IC50 (concentration for 50% antiproliferative effect), CAR cells, 48 h
[4] = read-out: IC50 (concentration for 50% antiproliferative effect), CAR cells, 72 h

Compound	IC50 (CAR cell line; [3]) [µM]	IC50 (CAR cell line; [4]) [µM]	also measured
COc1cc(/C=C/c2ccc(OC(=O)C(C)(CO)CO)cc2)cc(OC)c1 [Compound 12, 4-(3,5-Dimethoxystyryl)phenyl-3-hydroxy-2-(hydroxymethyl)-2-methylpropanoate]	–	–	inhibitory effects on CAR tumor size and weight (CAR xenograft; 25, 50 and 100 mg/kg PO once daily for 30 days): dose- and time-dependent inhibitory effects; antitumor activity (CAR xenograft; lowest oral dose 25 mg/kg/day): Obvious antitumor activity; changes in body weight, food consumption and behavior vs untreated control ([1]; 25, 50 and 100 mg/kg PO QD×30): no obvious changes; blood analysis, 12-fed groups vs control group ([1]; total protein, albumin, creatinine, BUN, uric acid, glucose, 25-100 mg/kg QD×30): no significant difference; blood concentration of compound 12 [2]: not detected
(E)-5-(4-((3-Hydroxy-2-(hydroxymethyl)-2-methylpropanoyl)oxy)styryl)-1,3-phenylene diacetate [Compound 23]	54.9 ± 2.59	114 ± 3.25	–
(E)-4-(3-Hydroxy-5-((3-hydroxy-2-(hydroxymethyl)-2-methylpropanoyl)oxy) styryl)phenyl 3-hydroxy-2-(hydroxymethyl)-2-methylpropanoate [Compound 25]	105 ± 1.98	113 ± 2.77	–
(E)-5-(4-((3-Hydroxy-2-(hydroxymethyl)-2-methylpropanoyl)oxy)styryl)-1,3-phenylene diacetate [Compound 22]	103 ± 4.58	116 ± 3.96	–
(E)-4-(3-Acetoxy-5-methoxystyryl)phenyl 3-hydroxy-2-(hydroxymethyl)-2-methylpropanoate [Compound 18]	169 ± 3.19	133 ± 2.45	–
(E)-4-(3,5-Dihydroxystyryl)phenyl 3-hydroxy-2-(hydroxymethyl)-2-methylpropanoate [Compound 20]	52 ± 2.6	50.3 ± 1.98	–
N.N.[Cl][Pt][Cl] [Cisplatin, reference compound]	> 100	> 100	–
(E)-4-(3-Acetoxy-5-((3-hydroxy-2-(hydroxymethyl)-2-methylpropanoyl)oxy) styryl)phenyl 3-hydroxy-2-(hydroxymethyl)-2-methylpropanoate [Compound 27]	122 ± 2.69	119 ± 2.19	–
(E)-5-(4-Hydroxystyryl)-1,3-phenylene bis(3-hydroxy-2-(hydroxymethyl)-2-methylpropanoate) [Compound 24]	90.4 ± 3.65	76.9 ± 3.22	–
4-[(E)-2-(3,5-dimethoxyphenyl)ethenyl]phenol [Pterostilbene, reference compound]	100 ± 4.78	98.3 ± 5.21	–
